A selection: hits, their analogues and other compounds. The true share with any hit is near 4.2%.
TAAR1 antag – antagonists of human TAAR1; Q96RJ0; CHO RD-HGA16 TAAR1, Fluo-8 calcium fluorescence, antagonist; inhibition, % at 3 µM; 360,000 tested, 1.5% active;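 active = inhibition above a per-plate cutoff, the mean inhibition of test compounds on that plate plus 3 SD, cut at about 49% in these data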
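test system = CHO RD-HGA16 cells bearing hTAAR1 | replication = singlicate | controls = DMSO-only wells and EC80 β-PEA-stimulated wells | reagent = EC80 β-phenethylamine stimulus | read-out basis = percent inhibition of PEA-evoked calcium signal, max/basal emission ratio | schedule = seeding 17-24 h prior, 75-min 37 °C, 30-min RT dye loading | signal = kinetic Fluo-8 calcium fluorescence measurement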
TAAR1 ag – human TAAR1 agonism; activation, % at 3 µM; Q96RJ0; 360,000 tested, 0.99% active; AID 624467; CHO RD-HGA16 TAAR1, Fluo-8 calcium fluorescence; vehicle wells 0%, saturating PEA agonist 100%;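 active = activation above the mean activation of all test compounds in the run plus 3 SD, cut at about 38% in these data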
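Signal – calcium-sensitive Fluo-8 signal, excitation 470-495, emission 515-575 nm · System – RD-HGA16 (CHO) cells co-expressing Gα16 and hTAAR1 · Incubation – 17-24 h seeding, 75 min 37 °C dye, 30 min RT · Compound dosing – 3 µM single concentration · Repeats – no replicates (n 1)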
GalR3 antagonist – antagonists of human GalR3 | AID 651719 | inhibition, % at 3 µM | 360,000 tested, 0.44% active | HEK293 GalR3-CNG cAMP membrane potential fluorescence; galR3 body fused to GalR1 C-terminus;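 active = inhibition above the screen-wide average plus 3 SD, cut at about 13% in these data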;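 also: forskolin and galanin both at EC90 stimulate the cells; cAMP rise reported by CNG channel membrane potential dye signal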
Target sequence (O60755 1-299 limits assumed): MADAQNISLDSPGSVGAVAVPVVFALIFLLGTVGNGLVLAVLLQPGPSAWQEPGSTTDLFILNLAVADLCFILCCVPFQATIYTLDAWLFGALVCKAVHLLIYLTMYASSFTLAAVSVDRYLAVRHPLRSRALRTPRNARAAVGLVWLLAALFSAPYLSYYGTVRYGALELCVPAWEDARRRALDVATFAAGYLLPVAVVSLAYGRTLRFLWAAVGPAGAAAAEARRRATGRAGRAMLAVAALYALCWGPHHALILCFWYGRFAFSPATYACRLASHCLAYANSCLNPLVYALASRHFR
CHO parental Ca – signal in parental CHO cells, OX1R antagonist counter-screen. parental CHO-K1, ATP-induced calcium, Fluo-8 fluorescence. inhibition, % at 5.6 µM. 330,000 tested, 0.63% active;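 active = inhibition above that plate's mean sample inhibition plus 3 SD, cut at about 26% in these data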
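Test system: parental CHO cells; detection: calcium-sensitive Fluo-8 fluorescence; evaluation: percent inhibition of calcium signal; also added: ATP as calcium-mobilizing challenge; repeats: one well per compound; control set: ATP-challenged DMSO wells low, unchallenged DMSO wells high; compound: single nominal dose of 5.6 µM per compound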
OX1R antag-1 – blocks the human orexin 1 receptor; O43613; AID 434989; inhibition, % at 5 µM; CHO/OX1R cells, Fluo-8 calcium fluorescence, orexin A; 330,000 tested, 0.43% active;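 active = inhibition above its plate's threshold, mean inhibition of all tested compounds on the plate plus 3 SD, cut at about 37% in these data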
Target sequence (O43613 whole entry, looked up): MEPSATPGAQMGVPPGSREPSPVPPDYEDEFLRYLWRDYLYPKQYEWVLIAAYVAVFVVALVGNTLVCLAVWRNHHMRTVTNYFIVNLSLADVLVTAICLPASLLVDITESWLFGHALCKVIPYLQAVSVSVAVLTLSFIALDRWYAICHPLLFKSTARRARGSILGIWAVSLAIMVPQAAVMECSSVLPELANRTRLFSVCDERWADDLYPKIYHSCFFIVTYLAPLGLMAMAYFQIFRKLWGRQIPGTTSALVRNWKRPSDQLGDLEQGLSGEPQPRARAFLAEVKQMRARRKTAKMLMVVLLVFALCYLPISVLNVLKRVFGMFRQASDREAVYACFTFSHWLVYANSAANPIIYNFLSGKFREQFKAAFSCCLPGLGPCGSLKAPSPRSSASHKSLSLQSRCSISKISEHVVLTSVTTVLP
OX1R antag-2 – OX1R (human) antagonism | AID 485270 | 330,000 tested, 1.8% active | inhibition, % at 6.6 µM | O43613 | OX1R-expressing cells, FRET antagonist read-out; in the data active = inhibition mostly above about 38%, no sharp cut-off; inactive = mostly below about 40%
TAAR1 ag conf – human TAAR1 agonism, confirmed; shares compounds with TAAR1 ag; CHO RD-HGA16 TAAR1, Fluo-8 calcium fluorescence; scaled: DMSO 0%, maximal phenethylamine 100%; activation, % at 3 µM; 2,400 tested, 82% active;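 active = activation above a cutoff set at the run's mean compound activation plus 3 SD, cut at about 39% in these data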
Ga16 nonsel ag – nonselective agonist in parental cells, TAAR1 agonist counter-screen; shares compounds with TAAR1 ag; AID 651787; 2,400 tested, 50% active; activation, % at 3 µM; CHO-Ga16 parental, Fluo-8 calcium fluorescence; normalized to maximal ATP response, DMSO zero;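 active = activation above the run cutoff, the mean activation over all tested wells plus 3 SD, cut at about 12% in these data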
TAAR1 desens – TAAR1 response desensitization, agonist counter-screen; shares compounds with TAAR1 ag; inhibition, % at 3 µM; CHO RD-HGA16 hTAAR1, Fluo-8 calcium, beta-PEA response inhibition; 2,400 tested, 46% active;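 active = inhibition above the run cutoff, the mean inhibition of all test compounds plus 3 SD, cut at about 49% in these data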;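 also: beta-PEA stimulus applied at its EC80; loss of beta-PEA calcium signal after compound pretreatment read as receptor desensitization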
Ga16 nonsel ant – nonselective Ga16 antagonism, counter-screen | CHO-Ga16 ATP-induced calcium, Fluo-8 fluorescence | 2,400 tested, 39% active | inhibition, % at 3 µM | shares compounds with TAAR1 ag;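 active = inhibition above the plate's mean compound inhibition plus 3 SD, computed per plate, cut at about 22% in these data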
Numbers stand for hits.

For N/C(=N\N=C/c1ccc(F)cc1)N/N=C\c1ccc(F)cc1 the results were TAAR1 antag 63, TAAR1 ag 70, GalR3 antagonist inactive, CHO parental Ca inactive, OX1R antag-1 inactive, OX1R antag-2 inactive, TAAR1 ag conf 81, Ga16 nonsel ag inactive, TAAR1 desens 77 and Ga16 nonsel ant inactive.
`CN1CCN(C(c2ccc(Br)cc2)c2cc(Cl)c3cccnc3c2O)CC1` (stereo not drawn) gave TAAR1 antag inactive, TAAR1 ag 69, GalR3 antagonist inactive, CHO parental Ca inactive, OX1R antag-1 inactive, OX1R antag-2 inactive, TAAR1 ag conf 121, Ga16 nonsel ag 88, TAAR1 desens 76 and Ga16 nonsel ant 43.
CC1CN(C(NC(=O)C(C)(C)C)C(Cl)(Cl)Cl)CC(C)O1 (stereo not drawn) was read as TAAR1 antag inactive, TAAR1 ag 65, GalR3 antagonist inactive, CHO parental Ca inactive, OX1R antag-1 inactive, OX1R antag-2 inactive, TAAR1 ag conf 85, Ga16 nonsel ag inactive, TAAR1 desens inactive and Ga16 nonsel ant inactive.
Screening CC(C)Oc1ccc(C(CCNCc2ccc(O)cc2)c2ccccc2)cc1 (stereo not drawn) returned TAAR1 antag inactive, TAAR1 ag 70, GalR3 antagonist inactive, TAAR1 ag conf 57, Ga16 nonsel ag 29, TAAR1 desens inactive and Ga16 nonsel ant 35.
For O=C(O)C1CCCCC1C(=O)NC(c1ccccc1)c1ccccc1 (stereo not drawn) the results were TAAR1 antag inactive, TAAR1 ag inactive, GalR3 antagonist inactive, CHO parental Ca inactive, OX1R antag-1 inactive and OX1R antag-2 inactive.
For COC(=O)c1c(C)[nH]c(C(=O)COc2ccc3ccc(=O)oc3c2)c1C the results were TAAR1 antag 51, TAAR1 ag 59, GalR3 antagonist inactive, CHO parental Ca inactive, OX1R antag-1 inactive, OX1R antag-2 inactive, TAAR1 ag conf inactive, Ga16 nonsel ag 14, TAAR1 desens 50 and Ga16 nonsel ant 31.
Screening CCCCCCCCn1ccc(=N)cc1 returned TAAR1 antag inactive, TAAR1 ag inactive, GalR3 antagonist inactive, CHO parental Ca inactive, OX1R antag-1 inactive and OX1R antag-2 inactive.
Screening O=C1/C(=C\c2cc([N+](=O)[O-])ccc2O)SC(=S)N1Cc1ccc(Cl)cc1 returned TAAR1 antag 87, TAAR1 ag 84, GalR3 antagonist inactive, CHO parental Ca 62, OX1R antag-1 68, OX1R antag-2 inactive, TAAR1 ag conf 113, Ga16 nonsel ag 121, TAAR1 desens 102 and Ga16 nonsel ant 97.
For O=C(CSc1nc(=O)n2ccccc2n1)OCc1ccccc1 the results were TAAR1 antag inactive, TAAR1 ag inactive, GalR3 antagonist inactive, CHO parental Ca inactive, OX1R antag-1 inactive and OX1R antag-2 inactive.
CCOC(=O)C1=C[C@@H](CC)N(S(=O)(=O)c2ccccc2)[C@H]1c1ccccc1 was read as TAAR1 antag inactive, TAAR1 ag inactive and GalR3 antagonist inactive.
Screening O=C(COc1ccc(F)cc1Br)N1CCc2ccccc21 returned TAAR1 antag 83, TAAR1 ag 76, GalR3 antagonist inactive, CHO parental Ca inactive, OX1R antag-1 inactive, OX1R antag-2 inactive, TAAR1 ag conf inactive, Ga16 nonsel ag inactive, TAAR1 desens inactive and Ga16 nonsel ant inactive.
For CC(C)c1c(C(=O)N/N=C/c2ccsc2)nnn1-c1nonc1N the results were TAAR1 antag inactive, TAAR1 ag 105, GalR3 antagonist inactive, CHO parental Ca inactive, OX1R antag-1 inactive, OX1R antag-2 inactive, TAAR1 ag conf 124, Ga16 nonsel ag 82, TAAR1 desens inactive and Ga16 nonsel ant inactive.
CC(C)(C)c1ccc(C(=O)N/N=C/c2ccc(OCCCF)cc2)cc1 was read as TAAR1 antag inactive, TAAR1 ag inactive, GalR3 antagonist inactive, CHO parental Ca inactive, OX1R antag-1 inactive and OX1R antag-2 inactive.
Screening CC(=O)c1ccccc1OCC(=O)Nc1cccc(S(=O)(=O)N2CCCC2)c1 returned TAAR1 antag inactive, TAAR1 ag inactive, GalR3 antagonist inactive, CHO parental Ca inactive, OX1R antag-1 inactive and OX1R antag-2 inactive.
`COc1ccc(C(=O)NC(=S)NNC(=O)c2ccccc2O)cc1` gave TAAR1 antag inactive, TAAR1 ag 80, GalR3 antagonist inactive, CHO parental Ca inactive, OX1R antag-1 inactive, OX1R antag-2 inactive, TAAR1 ag conf 57, Ga16 nonsel ag 55, TAAR1 desens inactive and Ga16 nonsel ant 27.
For COc1ccccc1CCNS(=O)(=O)CCNC(=O)c1ccc2c(c1)OCO2 the results were TAAR1 antag inactive, TAAR1 ag 74, GalR3 antagonist inactive, CHO parental Ca inactive, OX1R antag-1 inactive, OX1R antag-2 inactive, TAAR1 ag conf 91, Ga16 nonsel ag inactive, TAAR1 desens 73 and Ga16 nonsel ant inactive.
For CCOC(=O)N[C@H](C(=O)N1CCC[C@H]1C(=O)NCCc1ccccc1Cl)C1CCCCC1 the results were TAAR1 antag 75.4, TAAR1 ag 61.0, GalR3 antagonist inactive, TAAR1 ag conf 85.8, Ga16 nonsel ag inactive, TAAR1 desens 95.5 and Ga16 nonsel ant inactive.
NC(=NCCc1ccccc1)NC(=O)c1cc(Cl)ccc1O was read as TAAR1 antag 77, TAAR1 ag 90, GalR3 antagonist inactive, CHO parental Ca inactive, OX1R antag-1 inactive, OX1R antag-2 inactive, TAAR1 ag conf 91, Ga16 nonsel ag inactive, TAAR1 desens 94 and Ga16 nonsel ant 23.
For CCOc1ccc(NC2=CC(=O)C(=O)c3ccccc32)cc1 the results were TAAR1 antag inactive, TAAR1 ag inactive and GalR3 antagonist inactive.
Screening S=C(NCC1CCCCC1)Nc1ccc(Oc2ccccc2)cc1 returned TAAR1 antag inactive, TAAR1 ag inactive, GalR3 antagonist inactive, CHO parental Ca inactive, OX1R antag-1 inactive and OX1R antag-2 inactive.
CC(C)c1c(C(=O)N/N=C/c2ccoc2)nnn1-c1nonc1N was read as TAAR1 antag inactive, TAAR1 ag 65, GalR3 antagonist inactive, CHO parental Ca inactive, OX1R antag-1 inactive, OX1R antag-2 inactive, TAAR1 ag conf inactive, Ga16 nonsel ag 32, TAAR1 desens inactive and Ga16 nonsel ant inactive.

Screening results deposited in PubChem BioAssay by The Scripps Research Institute Molecular Screening Center.
